The text below walks through data of paper PMC3932958 (Journal of medicinal chemistry, 2013).

The subject of one data set is GCPII. Conditions: read-out: IC50 (GCPII); cited from earlier work.
Data set [1] concerns rat chronic constriction injury model of neuropathic pain. Conditions: cited from earlier work.
For data set [2] the following is noted: healthy subjects; cited from earlier work.
The nature of data set [3]: Chemical stability in simulated gastric fluid. Conditions: simulated gastric fluid pH 1.2, 37 °C, up to 48 h. The format is physicochemical. The essentials:
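Test compound added to simulated gastric fluid (pH 1.2) and incubated at 37 °C. Samples taken at 30 min, 1, 4 and 48 h. Remaining thiolactone and hydrolysed parent quantified by HPLC: C18 column, water/acetonitrile gradient with 0.1% formic acid, UV detection at 220 nm.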

A short description of data set [4]: Preliminary in vivo pharmacokinetics in rats. Conditions: rat, oral 10 mg/kg, time points 0.25, 0.5, 1, 3 h.
Data set [5] is described as follows: Metabolic stability in rat liver microsomes. It counts as in vitro ADME. The conditions noted are these: over 1.5 h (data not shown). A digest of the protocol: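 Test compound at 10 μM incubated with rat liver microsomes (0.5 mg/mL) in 100 mM potassium phosphate, pH 7.4, in triplicate. Aliquots at 0, 30, 60 and 90 min were quenched with 2 volumes of ice-cold acetonitrile containing losartan as internal standard. Appearance of the parent thiol and loss of compound were followed by LC/MS/MS (C18, negative-ion ESI, MRM of [M − H]−).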
A general note: Liver microsomes are a subcellular fraction often used to study metabolism.

With `O=C(O)CCC(CCCS)C(=O)O` (stereo not drawn) [Compound 1, 2-(3-mercaptopropyl)pentanedioic acid], the IC50 with GCPII is 90 nM. Also, in data set [1] (variety of preclinical animal models, oral), the “Efficacy in preclinical animal models by oral administration” value is reported as “showed efficacy”. `O=C(O)c1cccc(-c2cccc(CCS)c2C(=O)O)c1` [Compound 2, 3-(2-mercaptoethyl)-biphenyl-2,3’-dicarboxylic acid]: the IC50 in the data set on GCPII was 2 nM. Also, the “Potency in a preclinical model of neuropathic pain following oral administration” value in data set [1] (oral administration) was “significantly improved potency over 1”. Consider `CC(=O)S[C@@H](Cc1ccccc1)C(=O)N[C@H]1Cc2ccccc2[C@H]2CCC[C@@H](C(=O)O)N2C1=O` [Compound 3], for which the “Plasma exposure to parent 4 after oral administration of prodrug” value in data set [2] is “substantial plasma exposure to 4”. Take `O=C(O)CCC1CCCSC1=O` (stereo not drawn) [Compound 5, 3-(2-Oxotetrahydro-2H-thiopyran-3-yl)propanoic acid]: the “Release of parent compound / stability in simulated gastric fluid” value in data set [3] is “completely stable”. Besides, the “Time of highest plasma level of compound 1” value in data set [4] is listed as “highest at the earliest time point”.

As for `O=C(O)c1cccc(-c2cccc3c2C(=O)SCC3)c1` [Compound 6, 3-(1-Oxoisothiochroman-8-yl)benzoic acid], the “Release of parent compound / stability in simulated gastric fluid” value in data set [3] was “completely stable”. The “Stability in rat liver microsomes” value in data set [5] was “completely stable”.

In general, IC50 refers to the concentration needed to halve the response being measured.
